ChEMBL document CHEMBL1123563, “New antifilarial agents. 1. Epoxy sulfonamides and ethynesulfonamides” (J Med Chem, 1987)
The source made the active and inactive calls.

Tests used:
molinema dessetae [1] = experiment: Antifilarial activity against Molinema dessetae in vivo against male adult worms at a dose of 200 mg/kg subcutaneously once a day for 5 days; Inactive; format: functional, organism-based; set-up: dose 200 mg/kg
Procedure, shortened: (§1)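 Proechimys oris of both sexes were each infected with 200 infective larvae dissected from Aedes aegypti mosquitoes. Microfilaremia was checked, and the rodents were treated 150–180 days post-infection. Compound was given subcutaneously as a 1% carboxymethylcellulose suspension once daily for 5 consecutive days. Microfilaremia was followed for 6 weeks, then adult male and female worms were counted at autopsy. A compound was scored active if no males and ≤1.6 females were found (p = 0.12).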

[2] = Antifilarial activity against Molinema dessetae in vivo in Proechimys oris the natural host at a dose of 200 mg/kg subcutaneously once a day for 5 days. Value is expressed as number of infected P. oris.; format: functional; conditions: route subcutaneous; procedure, shortened: as §1
[3] = Effective concentration of compound necessary to kill 50% of infective larvae of Molinema dessetae after 7 days was determined in vitro; format: functional
molinema dessetae [4] = experiment: Antifilarial activity against Molinema dessetae in vivo against female adult worms at a dose of 200 mg/kg subcutaneously once a day for 5 days; Inactive; format: functional, organism-based; set-up: dose 200 mg/kg; procedure, shortened: as §1
molinema dessetae [5] = tested on: molinema dessetae;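 further: in vitro assay on infective-stage larvae, EC90 being the concentration lethal to 90% of larvae after 7 days of exposure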
molinema dessetae [6] = experiment: Effective concentration of compound necessary to kill 90% of infective larvae of Molinema dessetae after 7 days was determined in vitro; Value ranges from 20-100; format: functional
Procedure, shortened: (§2)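 Infective larvae from the intermediate host were decontaminated and held 20 per 1.5 mL in a biphasic medium: L929 feeder layer with RPMI and fetal calf serum (90:10), plus penicillin and streptomycin. Compound solutions at several concentrations were made in DMSO, and 10 μL of each was added. After 7 days, survival was corrected by control, in duplicate runs. EC ranges are given in μM.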

molinema dessetae [7] = experiment: Antifilarial activity against Molinema dessetae in vivo against male adult worms at a dose of 100 mg/kg subcutaneously once a day for 5 days; Inactive; format: functional, organism-based; set-up: dose 100 mg/kg; procedure, shortened: as §1
[8] = Antifilarial activity against Molinema dessetae in vivo in Proechimys oris the natural host at a dose of 100 mg/kg subcutaneously once a day for 5 days. Value is expressed as number of infected P. oris.; format: functional; conditions: route subcutaneous; procedure, shortened: as §1
molinema dessetae [9] = experiment: Antifilarial activity against Molinema dessetae in vivo against female adult worms at a dose of 100 mg/kg subcutaneously once a day for 5 days; Inactive; format: functional, organism-based; set-up: dose 100 mg/kg; procedure, shortened: as §1
[10] = Effective concentration of compound necessary to kill 50% of infective larvae of Molinema dessetae after 7 days was determined in vitro; Value ranges from 20-100; format: functional; procedure, shortened: as §2
molinema dessetae [11] = experiment: Effective concentration of compound necessary to kill 90% of infective larvae of Molinema dessetae after 7 days was determined in vitro; Value ranges from 100-500; format: functional; procedure, shortened: as §2
[12] = Effective concentration of compound necessary to kill 50% of infective larvae of Molinema dessetae after 7 days was determined in vitro; Value ranges from 100-500; format: functional; procedure, shortened: as §2
molinema dessetae [13] = experiment: Antifilarial activity against Molinema dessetae in vivo against male adult worms at a dose of 200 mg/kg subcutaneously once a day for 5 days; Active; format: functional, organism-based; set-up: dose 200 mg/kg; procedure, shortened: as §1
molinema dessetae [14] = experiment: Antifilarial activity against Molinema dessetae in vivo against male adult worms at a dose of 40 mg/kg subcutaneously once a day for 5 days; Active; format: functional, organism-based; set-up: dose 40 mg/kg
[15] = Antifilarial activity against Molinema dessetae in vivo in Proechimys oris the natural host at a dose of 40 mg/kg subcutaneously once a day for 5 days. Value is expressed as number of infected P. oris.; format: functional; conditions: route subcutaneous
molinema dessetae [16] = experiment: Antifilarial activity against Molinema dessetae in vivo against female adult worms at a dose of 40 mg/kg subcutaneously once a day for 5 days; Active; format: functional, organism-based; set-up: dose 40 mg/kg
molinema dessetae [17] = experiment: Antifilarial activity against Molinema dessetae in vivo against male adult worms at a dose of 100 mg/kg subcutaneously once a day for 5 days; Active; format: functional, organism-based; set-up: dose 100 mg/kg; procedure, shortened: as §1
[18] = Antifilarial activity against Molinema dessetae in vivo in Proechimys oris the natural host at a dose of 10 mg/kg subcutaneously once a day for 5 days. Value is expressed as number of infected P. oris.; format: functional; conditions: route subcutaneous; procedure, shortened: as §1
molinema dessetae [19] = experiment: Antifilarial activity against Molinema dessetae in vivo against female adult worms at a dose of 10 mg/kg subcutaneously once a day for 5 days; Inactive; format: functional, organism-based; set-up: dose 10 mg/kg; procedure, shortened: as §1
molinema dessetae [20] = experiment: Antifilarial activity against Molinema dessetae in vivo against female adult worms at a dose of 200 mg/kg subcutaneously once a day for 5 days; Active; format: functional, organism-based; set-up: dose 200 mg/kg; procedure, shortened: as §1
molinema dessetae [21] = experiment: Antifilarial activity against Molinema dessetae in vivo against female adult worms at a dose of 100 mg/kg subcutaneously once a day for 5 days; Active; format: functional, organism-based; set-up: dose 100 mg/kg; procedure, shortened: as §1
molinema dessetae [22] = experiment: Antifilarial activity against Molinema dessetae in vivo against female adult worms at a dose of 0.2 mg/kg subcutaneously once a day for 5 days; Active; format: functional, organism-based; set-up: dose 0.2 mg/kg
molinema dessetae [23] = experiment: Antifilarial activity against Molinema dessetae in vivo against male adult worms at a dose of 0.2 mg/kg subcutaneously once a day for 5 days; Active; format: functional, organism-based; set-up: dose 0.2 mg/kg
molinema dessetae [24] = experiment: Antifilarial activity against Molinema dessetae in vivo in Proechimys oris the natural host at a dose of 0.2 mg/kg subcutaneously once a day for 5 days. Value is expressed as number of infected P. oris.; format: functional, organism-based; set-up: dose 0.2 mg/kg

## O=S(=O)(/C=C/c1ccccc1)N1CCOCC1
Molinema dessetae [1]
  Activity: inactive
[2]
  Activity: 2
[3]
  EC50: > 500 µM
Molinema dessetae [4]
  Activity: inactive
Molinema dessetae [5]
  EC90: > 500 µM

## CCOC(=O)N1CCN(S(=O)(=O)C2OC2c2ccccc2)CC1 (stereo not drawn)
Molinema dessetae [1]
  Activity: inactive
[2]
  Activity: 2
Molinema dessetae [6]
  EC90: 100 µM
[3]
  EC50: < 20 µM
Molinema dessetae [4]
  Activity: inactive

## CN1CCN(CC(=O)c2ccccc2)CC1
Molinema dessetae [7]
  Activity: inactive
[8]
  Activity: 1
[3]
  EC50: > 500 µM
Molinema dessetae [9]
  Activity: inactive
Molinema dessetae [5]
  EC90: > 500 µM

## CN1CCN(S(=O)(=O)[C@@H]2O[C@@H]2c2ccccc2)CC1
Molinema dessetae [7]
  Activity: inactive
[8]
  Activity: 2
[10]
  EC50: 100 µM
Molinema dessetae [11]
  EC90: 500 µM
Molinema dessetae [9]
  Activity: inactive

## Cc1ccc(C2OC2S(=O)(=O)N2CCN(C)CC2)cc1 (stereo not drawn)
Molinema dessetae [1]
  Activity: inactive
[2]
  Activity: 2
[10]
  EC50: 100 µM
Molinema dessetae [11]
  EC90: 500 µM
Molinema dessetae [4]
  Activity: inactive

## O=S(=O)(C1CC1c1ccccc1)N1CCOCC1 (stereo not drawn)
Molinema dessetae [1]
  Activity: inactive
[2]
  Activity: 2
Molinema dessetae [4]
  Activity: inactive

## O=S(=O)(C1OC1c1ccc(Cl)cc1)N1CCOCC1 (stereo not drawn)
Molinema dessetae [1]
  Activity: inactive
[2]
  Activity: 2
[10]
  EC50: 100 µM
Molinema dessetae [11]
  EC90: 500 µM
Molinema dessetae [4]
  Activity: inactive

## CN1CCN(S(=O)(=O)CC(=O)c2ccccc2)CC1
[3]
  EC50: > 500 µM
Molinema dessetae [5]
  EC90: > 500 µM

## Cc1cccc(C2OC2S(=O)(=O)N2CCN(C)CC2)c1 (stereo not drawn)
[12]
  EC50: 500 µM
Molinema dessetae [11]
  EC90: 500 µM

## CN(C)S(=O)(=O)C#Cc1ccccc1
Molinema dessetae [13]
  Activity: Active
[2]
  Activity: 2
[12]
  EC50: 500 µM
Molinema dessetae [4]
  Activity: inactive
Molinema dessetae [5]
  EC90: > 500 µM

## C=C(CS(=O)(=O)N1CCN(C)CC1)c1ccccc1
[12]
  EC50: 500 µM
Molinema dessetae [5]
  EC90: > 500 µM

## C[C@]1(c2ccccc2)O[C@@H]1S(=O)(=O)N1CCOCC1
Molinema dessetae [1]
  Activity: inactive
[2]
  Activity: 2
[3]
  EC50: > 500 µM
Molinema dessetae [4]
  Activity: inactive
Molinema dessetae [5]
  EC90: > 500 µM

## CN(C)S(=O)(=O)[C@@H]1O[C@@H]1c1ccccc1
[12]
  EC50: 500 µM
Molinema dessetae [11]
  EC90: 500 µM

## Cc1ccc(C(=O)Nc2ccc(S(=O)(=O)O)c3cc(S(=O)(=O)O)cc(S(=O)(=O)O)c23)cc1NC(=O)c1cccc(NC(=O)Nc2cccc(C(=O)Nc3cc(C(=O)Nc4ccc(S(=O)(=O)O)c5cc(S(=O)(=O)O)cc(S(=O)(=O)O)c45)ccc3C)c2)c1 [SURAMIN]
Molinema dessetae [14]
  Activity: Active
[15]
  Activity: 2
[12]
  EC50: 500 µM
Molinema dessetae [16]
  Activity: Active
Molinema dessetae [11]
  EC90: 500 µM

## O=S(=O)(C#Cc1ccccc1)N1CCOCC1
Molinema dessetae [17]
  Activity: Active
Molinema dessetae [13]
  Activity: Active
[8]
  Activity: 2
[18]
  Activity: 2
[2]
  Activity: 2
Molinema dessetae [19]
  Activity: inactive
Molinema dessetae [20]
  Activity: Active
[3]
  EC50: < 20 µM
Molinema dessetae [5]
  EC90: < 20 µM

## O=S(=O)([C@@H]1O[C@H]1c1ccccc1)N1CCOCC1
Molinema dessetae [21]
  Activity: Active
Molinema dessetae [17]
  Activity: Active
[8]
  Activity: 3
[10]
  EC50: 100 µM
Molinema dessetae [6]
  EC90: 100 µM

## O=S(=O)(C1OC1c1ccc(Cl)c(Cl)c1)N1CCCC1 (stereo not drawn)
[10]
  EC50: 100 µM
Molinema dessetae [6]
  EC90: 100 µM

## C[C@@H]1O[C@H]1S(=O)(=O)N1CCOCC1
Molinema dessetae [1]
  Activity: inactive
[2]
  Activity: 2
[3]
  EC50: > 500 µM
Molinema dessetae [4]
  Activity: inactive
Molinema dessetae [5]
  EC90: > 500 µM

## Cc1cccc(C2OC2S(=O)(=O)N2CCOCC2)c1 (stereo not drawn)
Molinema dessetae [1]
  Activity: inactive
[2]
  Activity: 2
[3]
  EC50: < 20 µM
Molinema dessetae [4]
  Activity: inactive
Molinema dessetae [5]
  EC90: < 20 µM

## IVERMECTIN
Molinema dessetae [22]
  Activity: Active
Molinema dessetae [23]
  Activity: Active
Molinema dessetae [24]
  Activity: 2
Molinema dessetae [5]
  EC90: < 20 µM

## O=S(=O)(/C=C\c1ccccc1)N1CCOCC1
[12]
  EC50: 500 µM
Molinema dessetae [5]
  EC90: > 500 µM
